Test results published in ChEMBL document CHEMBL5543129, “Peptide Inhibitor Targeting the Extraterminal Domain in BRD4 Potently Suppresses Breast Cancer Both In Vitro and In Vivo” (J Med Chem, 2024).
Calls of active or inactive are those of the source.

Legend:
Assay type in all cases: functional, cell-based
MCF7 [1] = assay: Cytotoxicity against human MCF7 cells incubated for 1 week by CellTiter 96 Aqueous One Solution based assay; settings: time 1.0 weeks
Outline: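 Cells (2 × 10^3/well, DMEM + 10% FBS, 37 °C, 5% CO2) treated with a concentration gradient of peptide for 1 week. MTS reagent added for 1 h, absorbance read at 490 nm, EC50 derived.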

MCF7 [2] = assay: Inhibition of colony formation in human MCF7 cells at 10 uM incubated for 2 weeks by crystal violet staining based assay
Outline: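 Cells are seeded at 1 × 10^3/well and treated with peptide (10 μM) for 2 weeks, alone or with JQ1 5 μM, iJMJD6 10 μM, ICI 2.5 μM, or tamoxifen 3 μM (tamoxifen-resistant lines). Colonies are stained with crystal violet, dissolved in 10% acetic acid, and read at 590 nm. Three biological repeats.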

MCF7 [3] = assay: Inhibition of cell migration in human MCF7 cells at 10 uM incubated for 24 hrs by inverted microscopic assay
Outline: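 Cells are seeded at 5 × 10^5/well and scratched at 80–90% confluence. They are kept in serum-free medium with peptide (10 μM); partner agents are JQ1 5 μM, iJMJD6 10 μM, or ICI 2.5 μM. Wound area is imaged by inverted microscope at 0 and 12 or 24 h. Wound closure % = (A0−A1)/A0 × 100. Three biological repeats.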

C[C@]12CC[C@@H]3c4ccc(O)cc4C[C@@H](CCCCCCCCC[S+]([O-])CCCC(F)(F)C(F)(F)F)[C@H]3[C@@H]1CC[C@@H]2O (stereo partly drawn)
active: Activity (MCF7 [1]) | inhibition (MCF7 [2]) | inhibition (MCF7 [3])
